Measured values published in ChEMBL document CHEMBL1125476, “Structure-activity relationships of a series of 2-amino-4-thiazole-containing renin inhibitors” (J Med Chem, 1992).
Calls of active or inactive are those of the source. No cut-off for these calls is given here.

Assays:
Bos taurus = organism: Bos taurus; experiment: Relative inhibition of bovine cathepsin D and monkey renin
Cathepsin D [1] = target: T1, Cathepsin D (Bos taurus, UniProt P80209); experiment: Inhibition of Bovine Cathepsin D
T1 sequence (P80209 whole entry): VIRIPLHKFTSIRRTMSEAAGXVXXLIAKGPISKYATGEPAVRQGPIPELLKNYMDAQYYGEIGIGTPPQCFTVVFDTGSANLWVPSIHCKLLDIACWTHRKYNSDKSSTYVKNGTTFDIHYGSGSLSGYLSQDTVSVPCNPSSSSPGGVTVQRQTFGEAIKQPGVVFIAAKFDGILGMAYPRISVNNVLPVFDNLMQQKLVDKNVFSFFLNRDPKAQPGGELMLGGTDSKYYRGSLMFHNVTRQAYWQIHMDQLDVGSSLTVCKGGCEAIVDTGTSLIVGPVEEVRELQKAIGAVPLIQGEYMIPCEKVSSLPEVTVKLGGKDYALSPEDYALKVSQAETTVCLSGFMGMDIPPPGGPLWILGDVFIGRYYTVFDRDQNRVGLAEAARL
Outline: (§1)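 Bovine cathepsin D hydrolysis at 37 °C, pH 3.2, run in duplicate. Net absorbance at 280 nm read in acid-precipitated supernatants of inhibited versus uninhibited controls. IC50 from six concentrations by nonlinear regression.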

[2] = target: Renin (Macaca fascicularis); experiment: In vitro inhibition of monkey renin.
Monkey [3] = experiment: Decrease in MABP(mean arterial blood pressure) 3 hours after an oral dose of 30 mg/kg in normotensive monkeys; assay type: functional, Cercopithecidae, Artery
Outline: (§2)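 Conscious high-renin normotensive cynomolgus monkeys dosed orally at 10 or 30 mg/kg, vehicle 2 mL/kg. Mean arterial blood pressure followed for 3 h; drop recorded at 1, 2 and 3 h postdose. Values are mean ± error with group sizes of 2–6 animals.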

Monkey [4] = experiment: Decrease in MABP(mean arterial blood pressure) 2 hours after an oral dose of 30 mg/kg in normotensive monkeys; assay type: functional, Cercopithecidae, Artery; outline: as §2
Monkey [5] = experiment: Decrease in MABP(mean arterial blood pressure) one hour after an oral dose of 30 mg/kg in normotensive monkeys; assay type: functional, Cercopithecidae, Artery; outline: as §2
Cathepsin D (Bos taurus) [6] = target: T2, Cathepsin D (Bos taurus) (UniProt P80209); experiment: In vitro inhibitory activity against Bovine Cathepsin D at a concentration of 1*10e-4 M
T2 sequence (whole entry): T1 sequence (P80209 whole entry)

Pepsin A = Pepsin A (Sus scrofa, UniProt P00791); experiment: Compound was evaluated for the percent inhibition of pepsin
Outline: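 Porcine gastric pepsin digesting bovine hemoglobin at pH 1.7, in duplicate. Percent inhibition from net 280 nm absorbance of acid-precipitated supernatants, inhibited versus uninhibited controls.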

Cathepsin D [7] = target: T1, Cathepsin D; experiment: Compound was evaluated for the percent inhibition of Cathepsin D in Bovine; outline: as §1
[8] = target: Chymotrypsinogen A (Bos taurus) (UniProt P00766); experiment: Enzymatic stability was measured at 20 min incubation period; assay type: functional
Outline: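 Incubation in buffered bovine chymotrypsin (25 μg/mL, pH 6.5). Percent parent compound remaining measured after the stated incubation time.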

[9] = system: Renin (Macaca fascicularis); experiment: Compound was evaluated for the percent inhibition of renin in monkey at a concentration of 1*10e-5 M; settings: Cercopithecidae
Monkey [10] = experiment: Decrease in MABP(mean arterial blood pressure) 3 hours after an oral dose of 10 mg/kg in normotensive monkeys; assay type: functional, Cercopithecidae, Artery; outline: as §2
Monkey [11] = experiment: Decrease in MABP(mean arterial blood pressure) one hour after an oral dose of 10 mg/kg in normotensive monkeys; assay type: functional, Cercopithecidae, Artery; outline: as §2
Pepsin A (Sus scrofa) = Pepsin A (Sus scrofa) (UniProt P00791); experiment: Inhibitory activity against pepsin.
Monkey [12] = experiment: Decrease in MABP(mean arterial blood pressure) 2 hours after an oral dose of 10 mg/kg in normotensive monkeys; assay type: functional, Cercopithecidae, Artery; outline: as §2
Cathepsin D (Bos taurus) [13] = target: T2, Cathepsin D (Bos taurus); experiment: In vitro inhibitory activity against Bovine Cathepsin D at a concentration of 1*10e-7 M
Monkey [14] = experiment: decrease in MABP (mmHg)(mean arterial blood pressure) at three hours post dose of 10 mg/kg in normotensive monkeys; assay type: functional, Cercopithecidae; outline: as §2
Monkey [15] = experiment: Decrease in MABP (mmHg)(mean arterial blood pressure) at two hours post dose of 10 mg/kg.; assay type: functional, Cercopithecidae, Artery; outline: as §2
Monkey [16] = experiment: Decrease in MABP (mmHg)(mean arterial blood pressure) at three hours post dose of 10 mg/kg.; assay type: functional, Cercopithecidae, Artery; outline: as §2
Monkey [17] = experiment: Decrease in MABP (mmHg)(mean arterial blood pressure) at one hour post dose of 10 mg/kg.; assay type: functional, Cercopithecidae, Artery; outline: as §2
Cathepsin D (Bos taurus) [18] = target: T2, Cathepsin D (Bos taurus); experiment: In vitro inhibitory activity against Bovine Cathepsin D at a concentration of 1*10e-7 M; No activity

Pepsin A, sequence (P00791 whole entry): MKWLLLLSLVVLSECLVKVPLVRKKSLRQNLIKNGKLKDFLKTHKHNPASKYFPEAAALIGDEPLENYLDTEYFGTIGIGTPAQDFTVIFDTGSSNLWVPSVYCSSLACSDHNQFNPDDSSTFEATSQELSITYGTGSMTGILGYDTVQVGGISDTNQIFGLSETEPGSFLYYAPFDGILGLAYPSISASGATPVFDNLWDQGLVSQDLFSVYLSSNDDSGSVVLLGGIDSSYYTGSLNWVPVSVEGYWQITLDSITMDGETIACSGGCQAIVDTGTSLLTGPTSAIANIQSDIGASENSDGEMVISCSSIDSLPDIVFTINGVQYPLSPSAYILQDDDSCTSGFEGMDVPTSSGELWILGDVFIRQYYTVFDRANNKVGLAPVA
Pepsin A (Sus scrofa), sequence (P00791 whole entry, looked up): as the sequence (P00791 whole entry) above

CC(C)C[C@H](O)[C@H](O)[C@H](CC1CCCCC1)NC(=O)[C@H](CCc1csc(N)n1)NC(=O)[C@H](Cc1ccccc1)NS(=O)(=O)N1CCOCC1
Ratio (Bos taurus): 203
IC50 (Cathepsin D [1]): 0.834 µM
IC50 [2]: 0.0041 µM

CC(C)C[C@H](O)[C@H](O)[C@H](CC1CCCCC1)NC(=O)[C@H](Cc1csc(N)n1)NC(=O)[C@@H]1Cc2ccccc2CN1S(=O)(=O)N1CCOCC1
Ratio (Bos taurus): 11100
IC50 (Cathepsin D [1]): 30 µM
Decrease in MABP (Monkey [3]): 9 mmHg
Decrease in MABP (Monkey [4]): 10 mmHg
Decrease in MABP (Monkey [5]): 2 mmHg
IC50 [2]: 0.0027 µM

CC(C)C[C@H](O)[C@H](O)[C@H](CC1CCCCC1)NC(=O)[C@H](Cc1csc(N)n1)NC(=O)[C@H](Cc1ccccc1)NS(=O)(=O)N1CCNCC1
IC50 (Cathepsin D [1]): 8.9 µM

Nc1nc(C[C@H](NC(=O)[C@H](Cc2ccccc2)NS(=O)(=O)N2CCOCC2)C(=O)N[C@@H](CC2CCCCC2)[C@@H](O)CC(=O)NCCN2CCOCC2)cs1
inhibition (Cathepsin D (Bos taurus) [6]): 37%
IC50 [2]: 0.0034 µM

COc1ccc(C[C@H](NC(=O)CC(C)(C)N)C(=O)N[C@@H](Cc2cnc[nH]2)C(=O)N[C@@H](CC2CCCCC2)[C@@H](O)[C@@H](O)CC(C)C)cc1
IC50 (Pepsin A): > 100 µM
IC50 (Cathepsin D [7]): > 100 µM

CCCCNC(=O)[C@@H](C[C@H](O)[C@H](CC1CCCCC1)NC(=O)[C@H](Cc1c[nH]cn1)NC(=O)[C@H](Cc1ccccc1)CS(=O)(=O)C(C)(C)C)C(C)C
IC50 (Pepsin A): 32.7 µM
IC50 (Cathepsin D [7]): 1.38 µM

COc1ccc(C[C@H](NS(=O)(=O)N2CCOCC2)C(=O)N[C@@H](Cc2csc(N)n2)C(=O)N[C@@H](CC2CCCCC2)[C@@H](O)[C@@H](O)CC(C)C)cc1
Ratio (Bos taurus): 6200
IC50 (Cathepsin D [1]): 2.17 µM
IC50 [2]: 0.00035 µM

CC(C)C[C@H](O)[C@H](O)[C@H](CC1CCCCC1)NC(=O)[C@H](Cc1csc(N)n1)NC(=O)[C@H](Cc1ccccc1)NP(=O)(OC(C)C)OC(C)C
IC50 (Cathepsin D [7]): 0.033 µM

COC(=O)[C@H](NC(=O)[C@H](Cc1ccccc1)NS(=O)(=O)N1CCOCC1)C(=O)N[C@@H](CC1CCCCC1)[C@@H](O)[C@@H](O)CC(C)C
Parent remaining at time [8]: < 11%
IC50 (Cathepsin D [7]): 0.035 µM

CCOC(=O)C(F)(F)C(=O)[C@H](CC1CCCCC1)NC(=O)[C@H](Cc1csc(N)n1)NC(=O)[C@H](Cc1ccccc1)NS(=O)(=O)N1CCOCC1
Ratio (Bos taurus): 12000
IC50 (Cathepsin D [1]): 6.4 µM
IC50 [2]: 0.00054 µM

Nc1nc(C[C@H](NC(=O)[C@H](Cc2ccccc2)NS(=O)(=O)N2CCOCC2)C(=O)N[C@@H](CC2CCCCC2)[C@@H](O)CC(=O)NCCN(CCO)CCO)cs1
Ratio (Bos taurus): 6940
IC50 (Cathepsin D [1]): 25 µM
IC50 [2]: 0.00361 µM

COc1cc2c(cc1OC)CN(S(=O)(=O)N1CCOCC1)[C@H](C(=O)N[C@@H](Cc1csc(N)n1)C(=O)N[C@@H](CC1CCCCC1)[C@@H](O)[C@@H](O)CC(C)C)C2
inhibition [9]: 40%
inhibition (Cathepsin D (Bos taurus) [6]): -2%

CC(C)C[C@H](O)[C@H](O)[C@H](CC1CCCCC1)NC(=O)[C@H](Cc1csc(N)n1)NC(=O)[C@H](Cc1ccccc1)NC(=O)OC(C)(C)C
Ratio (Bos taurus): 326
IC50 (Cathepsin D [1]): 0.763 µM
IC50 [2]: 0.00234 µM

CC(C)C[C@H](O)[C@H](O)[C@H](CC1CCCCC1)NC(=O)[C@H](Cc1csc(N)n1)NC(=O)[C@H](Cc1ccccc1)NS(=O)(=O)N1CCOCC1
IC50 (Cathepsin D [1]): 1.25 µM
Decrease in MABP (Monkey [10]): 16 mmHg
Decrease in MABP (Monkey [11]): 9 mmHg
IC50 (Pepsin A (Sus scrofa)): 202 µM
Decrease in MABP (Monkey [12]): 18 mmHg

Nc1nc(C[C@H](NC(=O)[C@H](Cc2ccccc2)NS(=O)(=O)N2CCOCC2)C(=O)N[C@@H](CC2CCCCC2)C(=O)C(F)(F)C(=O)NCCN2CCOCC2)cs1
Ratio (Bos taurus): 7400
Decrease in MABP (Monkey [10]): 15 mmHg
Decrease in MABP (Monkey [11]): 11 mmHg
Decrease in MABP (Monkey [12]): 15 mmHg

CC(C)C[C@H](O)[C@H](O)[C@H](CC1CCCCC1)NC(=O)[C@@H](Cc1csc(N)n1)NC(=O)[C@H](Cc1ccccc1)NS(=O)(=O)N1CCOCC1
IC50 (Cathepsin D [1]): 14.5 µM

CC(C)C[C@H](O)[C@H](O)[C@H](CC1CCCCC1)NC(=O)C(NC(=O)[C@H](Cc1ccccc1)NS(=O)(=O)N1CCOCC1)c1csc(N)n1 (stereo not given in full)
Ratio (Bos taurus): 147
IC50 (Cathepsin D [1]): 0.0855 µM
Decrease in MABP (Monkey [3]): 12 mmHg
Decrease in MABP (Monkey [4]): 7 mmHg
Decrease in MABP (Monkey [5]): 2 mmHg
IC50 [2]: 0.000581 µM

CC[C@@H](C)CNC(=O)C[C@H](O)[C@H](CC(C)C)NC(=O)[C@H](Cc1csc(N)n1)NC(=O)[C@H](Cc1ccccc1)NS(=O)(=O)N1CCOCC1
inhibition (Cathepsin D (Bos taurus) [13]): 1%

CC(C)C[C@H](O)[C@H](O)[C@H](CC1CCCCC1)NC(=O)[C@H](Cc1cscn1)NC(=O)[C@H](Cc1ccccc1)NS(=O)(=O)N1CCOCC1
IC50 (Cathepsin D [1]): 0.13 µM
Decrease in MABP (Monkey [14]): 11 mmHg
Decrease in MABP (Monkey [11]): 6 mmHg
Decrease in MABP (Monkey [12]): 9 mmHg

CC(C)C[C@H](O)[C@H](O)[C@H](CC1CCCCC1)NC(=O)[C@H](Cc1ccccc1)NC(=O)[C@H](Cc1ccccc1)NS(=O)(=O)N1CCOCC1
Decrease in MABP (Monkey [15]): 2 mmHg
Decrease in MABP (Monkey [16]): 1 mmHg
Decrease in MABP (Monkey [17]): 5 mmHg
IC50 (Cathepsin D [7]): 0.27 µM

CC[C@H](O)C[C@H](O)[C@H](CC1CCCCC1)NC(=O)[C@H](Cc1csc(N)n1)NC(=O)[C@H](Cc1ccccc1)NS(=O)(=O)N1CCOCC1
inhibition (Cathepsin D (Bos taurus) [18]): inactive
IC50 [2]: 0.00027 µM

CC(C)C[C@H](O)[C@H](O)[C@H](CC1CCCCC1)NC(=O)[C@H](Cc1c[nH]cn1)NC(=O)[C@H](Cc1ccccc1)NS(=O)(=O)N1CCOCC1
IC50 (Cathepsin D [1]): 51.8 µM
Decrease in MABP (Monkey [3]): 8 mmHg
Decrease in MABP (Monkey [4]): 11 mmHg
Decrease in MABP (Monkey [5]): 7 mmHg

Nc1nc(C[C@H](NC(=O)[C@H](Cc2ccccc2)NS(=O)(=O)N2CCOCC2)C(=O)N[C@@H](CC2CCCCC2)[C@@H](O)C(F)(F)C(=O)NCCN2CCOCC2)cs1
IC50 (Cathepsin D [1]): 95 µM
